Tests used:
Mus musculus [1] = experiment: Antiinflammatory activity in Swiss albino mouse assessed as inhibition of carrageenan-induced paw edema at 100 mg/kg, po administered 60 mins before carrageenan challenge measured after 270 mins; format: functional
In short: (§1)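 Mice fasted overnight, gavaged with suspension in 0.5% carboxymethyl cellulose or vehicle. 60 min later, 0.5 mg/25 µL carrageenan in 154 mM saline injected subplantar into right hind paw, saline into left. Right-minus-left footpad thickness by dial gauge every 90 min over 6 h; % inhibition versus control, mean ± SEM, two-tailed t-test. Indometacin reference.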

Mus musculus [2] = experiment: Antiinflammatory activity in Swiss albino mouse assessed as inhibition of carrageenan-induced paw edema at 100 mg/kg, po administered 60 mins before carrageenan challenge measured after 360 mins; format: functional; in short: as §1
Mus musculus [3] = experiment: Toxicity in Swiss albino mouse assessed as gastric ulceration at 100 mg/kg, po; format: organism-based, Stomach; design: dose 100 mg/kg, route oral; details: in vivo
In short: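 Mice fasted the day before (water allowed), given 100 mg/kg orally by gavage as suspension in 0.5% carboxymethyl cellulose; vehicle controls. Carrageenan paw oedema followed over 6 h. Immediately after last paw measurement, animals sacrificed under ether anaesthesia, stomachs removed and examined under dissecting microscope; stomach with one or more ulcers scored positive; expressed as ulcerated/total (n=6 per group).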

Mus musculus [4] = experiment: Antiinflammatory activity in Swiss albino mouse assessed as inhibition of carrageenan-induced paw edema at 100 mg/kg, po administered 60 mins before carrageenan challenge measured after 180 mins; format: functional; in short: as §1
Mus musculus [5] = experiment: Analgesic activity in Swiss albino mouse assessed as p-benzoquinone-induced writhing at 100 mg/kg, po administered 60 mins before benzoquinone challenge; format: functional
In short: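 Mice fasted overnight with water allowed, dosed by gavage with suspension in 0.5% carboxymethyl cellulose; vehicle controls. 60 min later, i.p. 0.1 mL/10 g of 2.5% (v/v) p-benzoquinone in distilled water. Writhes counted individually for 15 min starting 5 min post-injection; % change from vehicle writhing controls, mean ± SEM, two-tailed t-test. Aspirin reference.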

Mus musculus [6] = experiment: Antiinflammatory activity in Swiss albino mouse assessed as inhibition of carrageenan-induced paw edema at 100 mg/kg, po administered 60 mins before carrageenan challenge measured after 90 mins; format: functional; in short: as §1

| Compound | inhibition in vivo at 100 mg/kg (Mus musculus [1]) | inhibition in vivo at 100 mg/kg (Mus musculus [2]) | Activity (Mus musculus [3]) | inhibition in vivo at 100 mg/kg (Mus musculus [4]) | inhibition in vivo at 100 mg/kg (Mus musculus [5]) | inhibition in vivo at 100 mg/kg (Mus musculus [6]) |
| --- | --- | --- | --- | --- | --- | --- |
| CCOC(=O)c1sc2nc(S[C@@H]3O[C@H](CO)[C@@H](O)[C@@H]3O)n(N)c(=O)c2c1C | 35.9% | 38.9% | Non-toxic | 35.6% | 53.3% | 32.1% |
| CCOC(=O)c1sc2c(c1C)C(=O)N(N)C(S[C@@H]1O[C@H](CO)[C@@H](O)[C@H](O)[C@H]1O)N2 (stereo partly drawn) | 33.9% | 34.4% |  | 31.2% | 51% | 29.7% |
| CCOC(=O)c1sc2nc(S[C@@H]3O[C@H](COC(C)=O)[C@@H](OC(C)=O)[C@@H]3OC(C)=O)n(N)c(=O)c2c1C | 35.9% | 38.9% | Non-toxic | 35.6% | 53.3% | 32.1% |
| CC(=O)c1sc2c(c1C)C(=O)N(N)C(S[C@@H]1O[C@H](CO)[C@H](O)[C@H](O)[C@H]1O)N2 (stereo partly drawn) | 17.5% | 20.7% |  | 16.6% | 35.7% | 14.4% |
| COc1ccc2c(c1)c(CC(=O)O)c(C)n2C(=O)c1ccc(Cl)cc1 [INDOMETHACIN] | 41.9% | 42.7% |  | 30.6% |  | 29.5% |
| CC(=O)Oc1ccccc1C(=O)O [ASPIRIN] |  |  |  |  | 51.9% |  |
| CCOC(=O)c1sc2nc(S[C@@H]3O[C@H](COC(C)=O)[C@@H](OC(C)=O)[C@H](OC(C)=O)[C@H]3OC(C)=O)n(N)c(=O)c2c1C | 20.3% | 22.3% |  | 14.7% | 37.9% | 13.2% |
| CC(=O)c1sc2[nH]c(=S)n(N)c(=O)c2c1C | 8.3% | 8.5% | Non-toxic | 7.8% | 35.7% | 6.1% |
| CC(=O)c1sc2nc(S[C@@H]3O[C@H](CO)[C@@H](O)[C@@H]3O)n(N)c(=O)c2c1C | 28.6% | 35.6% | Non-toxic | 29.8% | 48.8% | 28.5% |
| CC(=O)OC[C@H]1O[C@@H](Sc2nc3sc(C(C)=O)c(C)c3c(=O)n2N)[C@H](OC(C)=O)[C@@H](OC(C)=O)[C@@H]1OC(C)=O | 29.9% | 34.2% | Non-toxic | 23.9% | 45.4% | 25.7% |
| CC(=O)OC[C@H]1O[C@@H](Sc2nc3sc(C(C)=O)c(C)c3c(=O)n2N)[C@@H](OC(C)=O)[C@@H]1OC(C)=O | 28.6% | 35.6% | Non-toxic | 29.8% | 48.8% | 28.5% |
| CCOC(=O)c1sc2nc(S[C@@H]3O[C@H](CO)[C@H](O)[C@H](O)[C@H]3O)n(N)c(=O)c2c1C |  |  | Non-toxic |  |  |  |
| CCOC(=O)c1sc2[nH]c(=S)n(N)c(=O)c2c1C | 8.3% | 8.5% | Non-toxic | 6.1% | 23.9% | 1.2% |
| CC(=O)OC[C@H]1O[C@@H](Sc2nc3sc(C(C)=O)c(C)c3c(=O)n2N)[C@H](OC(C)=O)[C@@H](OC(C)=O)[C@H]1OC(C)=O | 10.5% | 13.1% |  | 7.8% | 13.8% | 14.9% |

Source: ChEMBL document CHEMBL1157044, “Synthesis, biological and medicinal significance of S-glycosido-thieno[2,3-d]-pyrimidines as new anti-inflammatory and analgesic agents” (Eur J Med Chem, 2010)
